The structures appear in SMILES notation.

Test [1] has as its system Triticum aestivum. The experiment in a line: Post-emergent herbicidal activity against Triticum vulgare var. Salamanca (wheat) assessed as dry biomass at 60 uM after 14 days relative to control. Type of test: functional. Summed up:
(§1)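 Plants were grown 18 days in a greenhouse, then sprayed with compound dissolved in MeOH with Tween 20 and maize oil. Controls were sprayed with distilled water containing the same MeOH, Tween 20 and maize oil. Dry biomass of all leaves was weighed 14 days after spraying, and differences from control were judged by Student's t-test (p < 0.05).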

Test [2] deals with Lolium multiflorum. The experiment in a line: Herbicidal activity against Lolium multiflorum (Italian ryegrass) assessed as inhibition of seed respiration after 5 to 72 hr by Clark's electrode method. In kind it is functional, organism-based. Summed up:
(§2)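 Seeds imbibed in 10 mL water on filter paper in Petri dishes, with compound at 10–50 μM (dissolved in MeOH, final MeOH under 1%); controls received the same water and MeOH. O2 uptake was measured polarographically after 5, 24, 48 and 72 h of imbibition, and consumption rate was calculated. IC50 at 72 h was derived by probit/linear regression. Replicate experiments, means ± S.E.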

Test [3] relates to Trifolium alexandrinum. The experiment in a line: Post-emergent herbicidal activity against Trifolium alexandrinum assessed as dry biomass at 20 uM after 14 days relative to control. Type of test: functional. The essentials: as §1
Test [4] relates to Physalis ixocarpa. In words: Post-emergent herbicidal activity against Physalis ixocarpa assessed as dry biomass at 20 uM after 14 days relative to control. Type of test: functional. Summed up:
as §1

The test system of test [5] is Triticum aestivum. The experiment in a line: Herbicidal activity against Triticum vulgare var. Salamanca (wheat) assessed as inhibition of seed respiration after 5 to 72 hr by Clark's electrode method. In kind it is functional, organism-based. Summed up:
as §2

For test [6], the system named is Physalis ixocarpa. In words: Herbicidal activity against Physalis ixocarpa assessed as inhibition of shoot elongation after 5 days. As to conditions: 120 h.
Test [7] relates to Physalis ixocarpa. The experiment in a line: Herbicidal activity against Physalis ixocarpa assessed as inhibition of seed respiration at 10 to 50 uM by Clark's electrode method. Type of test: functional, organism-based. To be noted: TDE = time-dependent effect. Summed up: as §2
Test [8] concerns Spinacia oleracea. In words: Inhibition of hill reaction in Spinacia oleracea (spinach) chloroplast. In kind it is functional.
For test [9], the system named is Lolium multiflorum. In words: Post-emergent herbicidal activity against Lolium multiflorum (Italian ryegrass) assessed as dry biomass at 20 uM after 14 days relative to control. Type of test: functional. Summed up:
as §1

Test [10] has as its system Trifolium alexandrinum. In words: Herbicidal activity against Trifolium alexandrinum assessed as inhibition of seed respiration at 10 to 50 uM by Clark's electrode method. In kind it is functional, organism-based. To be noted: TDE = time-dependent effect. The essentials:
as §2

For test [11], the system named is Triticum aestivum. In words: Herbicidal activity against Triticum vulgare var. Salamanca (wheat) assessed as inhibition of seed respiration at 10 to 50 uM by Clark's electrode method. In kind it is functional, organism-based. To be noted: TDE = time-dependent effect. Summed up:
as §2

In test [12] the test system is Trifolium alexandrinum. In words: Herbicidal activity against Trifolium alexandrinum assessed as inhibition of seed germination after 5 days. To be noted: 120 h.
For test [13], the system named is Spinacia oleracea. The experiment in a line: Inhibition of light reaction of photosynthesis in Spinacia oleracea (spinach) chloroplast. In kind it is functional.
The test system of test [14] is Triticum aestivum. In words: Herbicidal activity against Triticum vulgare var. Salamanca (wheat) assessed as inhibition of root elongation after 4 days. As to conditions: 96 h.
The test system of test [15] is Physalis ixocarpa. The experiment in a line: Herbicidal activity against Physalis ixocarpa assessed as inhibition of seed germination after 5 days. As to conditions: 120 h.
Test [16] concerns Triticum aestivum. The experiment in a line: Herbicidal activity against Triticum vulgare var. Salamanca (wheat) assessed as inhibition of seed respiration after 72 hr by Clark's electrode method. Type of test: functional, organism-based. The essentials:
(§3)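 Seeds were imbibed in 10 mL water in Petri dishes with compound at 10–50 μM, as in the germination set-up. O2 uptake was measured after 5, 24, 48 and 72 h with an oxygen electrode, where O2-reduction current was converted to voltage. Consumption rate was calculated, with replicates as mean ± S.E. IC50 came from probit analysis.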

Test [17] has as its system Physalis ixocarpa. The experiment in a line: Herbicidal activity against Physalis ixocarpa assessed as inhibition of seed germination at 50 uM after 5 days. Type of test: functional. As to conditions: 120 h. Summed up: (§4)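 Seeds were placed on filter paper in Petri dishes (20 seeds for T. vulgare) and wetted with deionized water or test solution. Compound was given in MeOH at under 1%, and controls held matching MeOH. Three replicate experiments were run. Germination was scored as 1 mm root extrusion, and root and shoot length were measured on all germinated seeds. Student's t-test was used, and IC50 values came from probit analysis.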

The test system of test [18] is Trifolium alexandrinum. The experiment in a line: Herbicidal activity against Trifolium alexandrinum assessed as inhibition of shoot elongation after 5 days. To be noted: 120 h.
The test system of test [19] is Trifolium alexandrinum. The experiment in a line: Post-emergent herbicidal activity against Trifolium alexandrinum assessed as dry biomass at 40 uM after 14 days relative to control. Type of test: functional. Summed up:
as §1

Test [20] relates to Triticum aestivum. In words: Herbicidal activity against Triticum vulgare var. Salamanca (wheat) assessed as inhibition of shoot elongation after 4 days. As to conditions: 96 h.
For test [21], the system named is Triticum aestivum. The experiment in a line: Post-emergent herbicidal activity against Triticum vulgare var. Salamanca (wheat) assessed as dry biomass at 40 uM after 14 days relative to control. In kind it is functional. Summed up: as §1
Test [22] relates to Physalis ixocarpa. In words: Herbicidal activity against Physalis ixocarpa assessed as inhibition of seed respiration after 5 to 72 hr by Clark's electrode method. Type of test: functional, organism-based. The essentials: as §2
Test [23] deals with Physalis ixocarpa. In words: Post-emergent herbicidal activity against Physalis ixocarpa assessed as dry biomass at 60 uM after 14 days relative to control. In kind it is functional. The essentials: as §1
Test [24] has as its system Trifolium alexandrinum. The experiment in a line: Post-emergent herbicidal activity against Trifolium alexandrinum assessed as dry biomass at 60 uM after 14 days relative to control. In kind it is functional. Summed up:
as §1

The test system of test [25] is Trifolium alexandrinum. In words: Herbicidal activity against Trifolium alexandrinum assessed as inhibition of seed respiration after 5 to 72 hr by Clark's electrode method. Type of test: functional, organism-based. The essentials: as §2
Test [26] relates to Lolium multiflorum. In words: Post-emergent herbicidal activity against Lolium multiflorum (Italian ryegrass) assessed as dry biomass at 40 uM after 14 days relative to control. In kind it is functional. Summed up: as §1
The test system of test [27] is Trifolium alexandrinum. The experiment in a line: Herbicidal activity against Trifolium alexandrinum assessed as inhibition of root elongation after 5 days. To be noted: 120 h.
For test [28], the system named is Triticum aestivum. In words: Herbicidal activity against Triticum vulgare var. Salamanca (wheat) assessed as inhibition of seed germination after 4 days. As to conditions: 96 h.
Test [29] concerns Lolium multiflorum. The experiment in a line: Herbicidal activity against Lolium multiflorum (Italian ryegrass) assessed as inhibition of seed germination after 5 days. As to conditions: 120 h.
In test [30] the test system is Physalis ixocarpa. The experiment in a line: Herbicidal activity against Physalis ixocarpa assessed as inhibition of root elongation after 5 days. As to conditions: 120 h.
Test [31] concerns Physalis ixocarpa. In words: Post-emergent herbicidal activity against Physalis ixocarpa assessed as dry biomass at 40 uM after 14 days relative to control. Type of test: functional. Summed up:
as §1

Test [32] has as its system Triticum aestivum. In words: Post-emergent herbicidal activity against Triticum vulgare var. Salamanca (wheat) assessed as dry biomass at 20 uM after 14 days relative to control. In kind it is functional. Summed up:
as §1

Test [33] deals with Lolium multiflorum. The experiment in a line: Post-emergent herbicidal activity against Lolium multiflorum (Italian ryegrass) assessed as dry biomass at 60 uM after 14 days relative to control. In kind it is functional. The essentials:
as §1

For test [34], the system named is Lolium multiflorum. The experiment in a line: Herbicidal activity against Lolium multiflorum (Italian ryegrass) assessed as inhibition of shoot elongation after 5 days. To be noted: 120 h.
For test [35], the system named is Physalis ixocarpa. In words: Herbicidal activity against Physalis ixocarpa assessed as inhibition of seed respiration after 72 hr by Clark's electrode method. In kind it is functional, organism-based. Summed up: as §3
For test [36], the system named is Lolium multiflorum. In words: Herbicidal activity against Lolium multiflorum (Italian ryegrass) assessed as inhibition of seed respiration after 72 hr by Clark's electrode method. Type of test: functional, organism-based. Summed up:
as §3

Test [37] concerns Lolium multiflorum. In words: Herbicidal activity against Lolium multiflorum (Italian ryegrass) assessed as inhibition of seed germination at 50 uM after 5 days. Type of test: functional. As to conditions: 120 h. Summed up:
as §4

For test [38], the system named is Lolium multiflorum. In words: Herbicidal activity against Lolium multiflorum (Italian ryegrass) assessed as inhibition of root elongation after 5 days. As to conditions: 120 h.
For test [39], the system named is Trifolium alexandrinum. The experiment in a line: Herbicidal activity against Trifolium alexandrinum assessed as inhibition of seed respiration after 72 hr by Clark's electrode method. Type of test: functional, organism-based. The essentials:
as §3

The subject of test [40] is Lolium multiflorum. In words: Herbicidal activity against Lolium multiflorum (Italian ryegrass) assessed as inhibition of seed respiration at 10 to 50 uM by Clark's electrode method. In kind it is functional, organism-based. As to conditions: TDE = time-dependent effect. The essentials:
as §2

Test [41] is described as follows: Inhibition of mitochondrial complex 1 in Homo sapiens (human) T47D cells by Clark's electrode method. Type of test: cell-based.

By inhibition is commonly meant how much of the control response was suppressed. The term IC50 denotes the concentration at which inhibition is half-maximal. Turning to `CCCCC[C@H]1CCCCCCCCCC(=O)O[C@H]2[C@H](O)[C@@H](CO)O[C@@H](O[C@H]3[C@H](O1)O[C@H](C)[C@H](O)[C@@H]3O)[C@@H]2O[C@@H]1O[C@@H](C)[C@H](OC(=O)[C@@H](C)CC)[C@@H](O[C@@H]2O[C@@H](C)[C@H](O)[C@@H](O)[C@H]2O)[C@H]1OC(=O)[C@@H](C)CC` [TRICOLORIN A], the Activity was found to be 67% in [1]; 87% in [3]; 104% in [4]; 91% in [9]; 83% in [19]; 78% in test [21]. Moreover, the Activity in [23] is 78%; in test [24], 63%; in test [26] it was 53%; in test [31], 84%; in test [32], 82%; in test [33] it was 38%. Further, the inhibition entry in test [2] was “Dose-dependent effect”; in [5], “Dose-dependent effect”; in test [7] it was “tde”; in test [10], “tde”; in [11] it was “tde”; in [22], “Dose-dependent effect”. The inhibition result in [25] was “Dose-dependent effect”; in test [40] it was “tde”. In addition, the IC50 was determined as 12.7 µM in test [6]; 5 µM in test [8]; 16 µM in [12]; 24.1 µM in test [14]; 13.8 µM in [15]; 25.7 µM in test [16]. The IC50 worked out at 12.7 µM in [18]; 8.5 µM in test [20]; 18 µM in test [27]; 25.7 µM in test [28]; 16.1 µM in test [29]; 13.8 µM in test [30]. The IC50 in [34] worked out at 12.3 µM; in test [35], 11.7 µM; in [36] it was 8 µM; in [38], 15.3 µM; in test [39], 22.6 µM. In test [13], this compound registered a UC50 of 0.33 µM. For the same compound, the inhibition at 50 µM in test [17] and in test [37] was 100% in each case.
As to `C[n+]1ccc(-c2cc[n+](C)cc2)cc1.[Cl-].[Cl-]` [PARAQUAT DICHLORIDE], the Activity is 67% in test [1]; 67% in test [3]; 96% in [4]; 97% in test [9]; 59% in test [19]; 67% in [21]. Moreover, the Activity in [23] came to 84%; in test [24], 57%; in test [26], 54%; in test [31], 100%; in [32], 83%; in test [33], 32%.
In [41], `CC(C)(O)[C@H]1CC[C@](C)([C@@H](O)CC[C@](C)(O)[C@H]2CC[C@H]3O[C@@H]([C@]4(C)CC[C@@H](Br)C(C)(C)O4)CC[C@]3(C)O2)O1` [THYRSIFEROL] displayed an IC50 of 3 µM.

These data come from ChEMBL document CHEMBL3046181 (Molecules, 2013).
